# ChEMBL document CHEMBL4842354, “Synthesis, structure-activity relationships, cocrystallization and cellular characterization of novel smHDAC8 inhibitors for the treatment of schistosomiasis” (Eur J Med Chem, 2021)
# pEC50, pIC50: −log10 of the molar value.
# How the values were obtained:
# Histone deacetylase 8 [1] = biological target: T1, Histone deacetylase 8 (Schistosoma mansoni, UniProt A5H660); assay: Inhibition of Schistosoma mansoni HDAC8 using Fluor de Lys as substrate incubated for 90 mins by fluorescence method
# T1 sequence (A5H660 whole entry): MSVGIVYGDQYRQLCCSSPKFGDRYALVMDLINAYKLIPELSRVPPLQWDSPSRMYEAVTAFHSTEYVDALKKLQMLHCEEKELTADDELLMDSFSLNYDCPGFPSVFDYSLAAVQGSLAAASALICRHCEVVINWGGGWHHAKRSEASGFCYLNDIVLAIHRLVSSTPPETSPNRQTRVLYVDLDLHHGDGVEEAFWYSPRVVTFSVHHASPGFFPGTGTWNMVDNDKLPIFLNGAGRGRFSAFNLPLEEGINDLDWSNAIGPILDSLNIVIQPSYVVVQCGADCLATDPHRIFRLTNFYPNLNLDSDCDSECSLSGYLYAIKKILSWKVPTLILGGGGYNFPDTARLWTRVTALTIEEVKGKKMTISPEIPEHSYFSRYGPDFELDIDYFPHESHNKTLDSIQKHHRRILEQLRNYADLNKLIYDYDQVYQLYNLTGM
# Method in brief: (§1)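 Recombinant smHDAC8 or hHDAC8 (Romier lab) run to Fluor de Lys HDAC8 kit protocol. Substrate H2N-Arg-His-Lys(Ac)-Lys(Ac)-AMC at 50 μM with increasing inhibitor concentrations, 90 min at 37°C. Stop solution holding inhibitor plus trypsin, then 20 min at 37°C to release AMC. Fluorescence read at Ex 355/Em 460 nm.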
# [2] = biological target: T2, Histone deacetylase 8 (Homo sapiens) (UniProt Q9BY41); assay: Inhibition of human recombinant HDAC8 at 1 uM using H2N-Arg-His-Lys(Ac)-Lys(Ac)-AMC as substrate after 90 mins by fluorescence based micro plate assay; method in brief: as §1
# T2 sequence (whole entry): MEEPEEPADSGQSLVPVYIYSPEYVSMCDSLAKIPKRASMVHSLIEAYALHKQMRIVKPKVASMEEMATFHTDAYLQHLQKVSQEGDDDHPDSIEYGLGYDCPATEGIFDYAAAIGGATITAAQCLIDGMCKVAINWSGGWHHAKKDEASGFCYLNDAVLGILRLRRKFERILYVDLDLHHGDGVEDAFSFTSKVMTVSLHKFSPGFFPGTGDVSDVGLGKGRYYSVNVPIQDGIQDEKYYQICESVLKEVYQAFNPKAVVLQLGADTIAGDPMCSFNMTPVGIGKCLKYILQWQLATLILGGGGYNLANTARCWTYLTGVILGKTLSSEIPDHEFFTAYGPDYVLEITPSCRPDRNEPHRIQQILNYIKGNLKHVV
# Histone deacetylase 1 [3] = biological target: T3, Histone deacetylase 1 (Homo sapiens, UniProt Q13547); assay: Inhibition of recombinant human HDAC1 using ZMAL as substrate incubated for 90 mins by fluorescence based micro plate assay
# T3 sequence (Q13547 whole entry): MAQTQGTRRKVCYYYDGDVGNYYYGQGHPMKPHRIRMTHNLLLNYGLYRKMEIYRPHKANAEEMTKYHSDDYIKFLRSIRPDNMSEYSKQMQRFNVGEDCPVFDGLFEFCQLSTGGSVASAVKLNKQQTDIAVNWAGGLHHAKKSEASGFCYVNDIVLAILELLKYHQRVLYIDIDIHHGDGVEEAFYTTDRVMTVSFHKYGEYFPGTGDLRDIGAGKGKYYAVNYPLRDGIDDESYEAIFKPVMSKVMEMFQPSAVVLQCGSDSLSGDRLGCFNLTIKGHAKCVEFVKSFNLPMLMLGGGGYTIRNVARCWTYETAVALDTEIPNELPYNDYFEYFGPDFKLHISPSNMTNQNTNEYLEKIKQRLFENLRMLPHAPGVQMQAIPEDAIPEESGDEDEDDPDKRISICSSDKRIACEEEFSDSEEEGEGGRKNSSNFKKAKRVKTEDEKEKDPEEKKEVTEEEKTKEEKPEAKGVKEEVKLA
# [4] = biological target: T4, Protein deacetylase HDAC6 (Homo sapiens, UniProt Q9UBN7); assay: Inhibition of recombinant human HDAC6 using ZMAL as substrate incubated for 90 mins by fluorescence based micro plate assay
# T4 sequence (Q9UBN7 whole entry): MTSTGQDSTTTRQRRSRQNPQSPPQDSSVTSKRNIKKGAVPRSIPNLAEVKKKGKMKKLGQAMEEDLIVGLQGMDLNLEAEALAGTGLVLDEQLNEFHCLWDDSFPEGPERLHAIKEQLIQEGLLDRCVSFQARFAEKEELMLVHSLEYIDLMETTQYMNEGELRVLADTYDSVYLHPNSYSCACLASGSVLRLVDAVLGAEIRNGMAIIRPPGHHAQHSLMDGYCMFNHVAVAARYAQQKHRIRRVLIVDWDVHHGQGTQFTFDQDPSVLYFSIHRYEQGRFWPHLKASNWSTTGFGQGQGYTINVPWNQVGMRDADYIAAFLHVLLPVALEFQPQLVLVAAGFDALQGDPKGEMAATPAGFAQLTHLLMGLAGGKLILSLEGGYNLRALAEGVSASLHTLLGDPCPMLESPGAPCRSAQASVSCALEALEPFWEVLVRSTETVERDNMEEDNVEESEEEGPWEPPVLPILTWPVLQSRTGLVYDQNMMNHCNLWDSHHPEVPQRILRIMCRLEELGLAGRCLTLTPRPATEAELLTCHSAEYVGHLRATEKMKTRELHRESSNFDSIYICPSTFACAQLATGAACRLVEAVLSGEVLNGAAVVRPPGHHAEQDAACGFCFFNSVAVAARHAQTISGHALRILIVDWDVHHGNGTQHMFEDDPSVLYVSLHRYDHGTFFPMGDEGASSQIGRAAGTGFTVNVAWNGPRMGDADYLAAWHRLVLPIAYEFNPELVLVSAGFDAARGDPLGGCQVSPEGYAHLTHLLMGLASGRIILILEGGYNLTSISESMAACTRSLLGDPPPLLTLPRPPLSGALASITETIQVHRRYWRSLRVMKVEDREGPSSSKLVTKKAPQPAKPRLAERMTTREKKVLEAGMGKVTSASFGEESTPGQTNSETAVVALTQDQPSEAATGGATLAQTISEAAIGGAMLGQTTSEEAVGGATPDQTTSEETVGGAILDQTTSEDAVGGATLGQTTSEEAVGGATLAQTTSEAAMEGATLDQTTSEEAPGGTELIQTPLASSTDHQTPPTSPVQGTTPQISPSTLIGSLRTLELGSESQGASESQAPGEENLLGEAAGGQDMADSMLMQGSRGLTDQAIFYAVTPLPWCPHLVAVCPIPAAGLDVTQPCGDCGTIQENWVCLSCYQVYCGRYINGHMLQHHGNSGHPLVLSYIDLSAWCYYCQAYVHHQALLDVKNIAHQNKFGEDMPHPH
# Schistosoma mansoni [5] = assay: Antischistosomal activity against Schistosoma mansoni schistosomula at 10 uM incubated for 48 hrs by Alamar Blue assay; type: functional
# Method in brief: (§2)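 S. mansoni newly transformed schistosomula from mechanically transformed cercariae, 100 NTS/well in Medium 199 with 10% FCS, penicillin, streptomycin and rifampicin. Pre-cultured 3 h at 37°C, 5% CO2. Compounds from 20 mM DMSO stocks, final 10 or 20 μM. Alamar Blue added after 48 h exposure, then 24 h more. Resorufin read at Ex 530/Em 590 nm. Live and ethanol-killed larvae as controls; triplicate wells, two biological replicates.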
# Schistosoma mansoni [6] = assay: Antischistosomal activity against Schistosoma mansoni schistosomula at 20 uM incubated for 48 hrs by Alamar Blue assay; type: functional; method in brief: as §2
# HEK293 = assay: Cytotoxicity against human HEK293 assessed as reduction in cell viability at 50 uM measured for 24 hrs by Alamar Blue assay; type: cell-based; details: hek293, 24 h
# Method in brief: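 HEK293 cells in DMEM with 10% FCS and 5 mM glutamine at 37°C, 5% CO2, seeded at 1.5×10^3 cells/well. Compounds added at 50 μM. AlamarBlue added after 24 h and incubated a further 21 h. Resorufin fluorescence read at Ex 530/Em 590 nm. Triplicates; daunorubicin positive control.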
# Histone deacetylase 8 [7] = biological target: T5, Histone deacetylase 8 (Homo sapiens, UniProt Q9BY41); assay: Inhibition of human recombinant HDAC8 using H2N-Arg-His-Lys(Ac)-Lys(Ac)-AMC as substrate after 90 mins by fluorescence based micro plate assay
# T5 sequence (Q9BY41 whole entry): T2 sequence (whole entry)
# Histone deacetylase 1 [8] = biological target: T3, Histone deacetylase 1; assay: (§3) Inhibition of recombinant human HDAC1 at 1 uM using ZMAL as substrate incubated for 90 mins by fluorescence based micro plate assay relative to control; details: 1.5 h, 1 µM
# Method in brief: (§4)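 Recombinant human HDAC1 or HDAC6 incubated 90 min at 37°C with ZMAL (Z-(Ac)Lys-AMC, 10.5 μM) and inhibitor. Developed with buffer containing trypsin (1 mg/mL) and TSA (2.75 μM), 20 min at 37°C. Fluorescence read at Ex 390/Em 460 nm.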
# [9] = biological target: T6, HDAC1 (histone deacetylase 1) (Homo sapiens, UniProt Q13547); assay: Inhibition of recombinant human HDAC1 at 10 uM using ZMAL as substrate incubated for 90 mins by fluorescence based micro plate assay relative to control; details: recombinant human HDAC1, probe ZMAL; method in brief: as §4
# T6 sequence (Q13547 whole entry): as the sequence (Q13547 whole entry) above
# [10] = biological target: T7, HDAC6 (protein deacetylase HDAC6) (Homo sapiens, UniProt Q9UBN7); assay: Inhibition of recombinant human HDAC6 at 10 uM using ZMAL as substrate incubated for 90 mins by fluorescence based micro plate assay relative to control; details: recombinant human HDAC6, probe ZMAL; method in brief: as §4
# T7 sequence (Q9UBN7 whole entry): T4 sequence (Q9UBN7 whole entry)
# [11] = biological target: T7, HDAC6 (protein deacetylase HDAC6); assay: Inhibition of recombinant human HDAC6 at 1 uM using ZMAL as substrate incubated for 90 mins by fluorescence based micro plate assay relative to control; details: recombinant human HDAC6, probe ZMAL; method in brief: as §4
# [12] = biological target: T7, HDAC6 (protein deacetylase HDAC6); assay: Inhibition of recombinant human HDAC6 at 100 uM using ZMAL as substrate incubated for 90 mins by fluorescence based micro plate assay relative to control; details: recombinant human HDAC6, probe ZMAL; method in brief: as §4
# [13] = biological target: T8, Histone deacetylase 8 (Schistosoma mansoni) (UniProt A5H660); assay: Inhibition of Schistosoma mansoni HDAC8 at 0.5 uM using Fluor de Lys as substrate incubated for 90 mins by fluorescence method relative to control; method in brief: as §1
# T8 sequence (whole entry): T1 sequence (A5H660 whole entry)
# [14] = biological target: T6, HDAC1 (histone deacetylase 1); assay: as §3; details: recombinant human HDAC1, probe ZMAL; method in brief: as §4
# [15] = Solubility of the compound; type: physicochemical
# Schistosoma mansoni [16] = assay: Antischistosomal activity against Schistosoma mansoni schistosomula incubated for 72 hrs by Alamar Blue assay; type: functional, organism-based
# Method in brief: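 Same schistosomula Alamar Blue assay (100 NTS/well, supplemented Medium 199, 37°C, 5% CO2) run over a range of concentrations. Alamar Blue added after 48 h drug exposure, fluorescence (Ex 530/Em 590 nm) read 24 h later, 72 h in culture in total. EC50 taken from the concentration-response.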
SMILES,pIC50 (Histone deacetylase 8 [1]),inhibition [2] [%],pIC50 (Histone deacetylase 1 [3]),pIC50 [4],pIC50 (Histone deacetylase 8 [7]),inhibition (INH) (Histone deacetylase 1 [8]),"inhibition at 1.5 h, 10 µM [9] [%]","inhibition at 1.5 h, 10 µM [10] [%]","inhibition at 1.5 h, 1 µM [11] [%]","inhibition at 1.5 h, 100 µM [12] [%]",inhibition [13] [%],"inhibition at 1.5 h, 1 µM [14] [%]",solubility [15],pEC50 (Schistosoma mansoni [16]),Activity (Schistosoma mansoni [5]) [%],Activity (Schistosoma mansoni [6]) [%],Activity (HEK293) [%]
COc1ccc(Cn2ccc3ccc(C(=O)NO)cc32)cc1,–,–,–,–,–,–,–,–,–,41,–,–,–,–,71,62.3,96.8
CCOc1ccc(C(=O)NO)cc1NC(=O)c1ccc(OC)cc1,–,–,–,–,–,–,–,–,–,–,51,–,–,–,64.4,59.4,88.7
COc1ccc(NC(=O)c2cc(C(=O)NO)ccc2OC)cc1,6.37,–,–,–,6.57,–,–,–,18,–,–,2,–,–,91,83.3,94.5
COc1ccc(C(=O)NO)cc1C(=O)Nc1cccc(Cl)c1,6.77,–,–,–,6.55,–,–,–,25,–,–,0,–,–,85.6,82.8,88.2
COc1ccc(C(=O)NO)cc1NC(=O)c1cccc2c1oc1ccccc12,6.57,–,4.73,6.54,6.49,–,–,–,–,–,–,–,Insoluble,5.46,2.2,–,73
O=C(NO)c1ccc(Cl)c(NC(=O)c2ccc(-c3ccccc3)cc2)c1,6.40,–,4.96,6.80,6.35,–,–,–,–,–,–,–,–,–,62.3,55.1,81.7
O=C(NO)c1ccc(Cl)c(C(=O)Nc2ccc(Cl)cc2)c1,–,–,–,–,–,–,–,–,94,–,–,20,–,–,77.6,62.3,69.5

# More lines, main results first:
pIC50 (Histone deacetylase 8 [1]),inhibition [2] [%],pIC50 (Histone deacetylase 1 [3]),pIC50 [4],pIC50 (Histone deacetylase 8 [7]),inhibition (INH) (Histone deacetylase 1 [8]),"inhibition at 1.5 h, 10 µM [9] [%]","inhibition at 1.5 h, 10 µM [10] [%]","inhibition at 1.5 h, 1 µM [11] [%]","inhibition at 1.5 h, 100 µM [12] [%]",inhibition [13] [%],"inhibition at 1.5 h, 1 µM [14] [%]",solubility [15],pEC50 (Schistosoma mansoni [16]),SMILES,Activity (Schistosoma mansoni [5]) [%],Activity (Schistosoma mansoni [6]) [%],Activity (HEK293) [%]
6.82,71,6.44,7.70,–,–,–,–,–,–,–,–,–,–,COc1ccc(C(C)=O)cc1NC(=O)c1cc(C(=O)NO)ccc1OC,78.2,66.2,66.2
7.00,–,–,–,5.96,Not Active,16,46,15,–,–,–,–,–,COc1ccc(C(=O)NO)cc1NC(=O)c1ccc(-c2ccccc2)cc1Cl,64,65.6,94.6
7.00,–,5.41,5.82,6.66,–,–,–,–,–,–,–,–,–,CSc1ccc(C(=O)NO)cc1NC(=O)c1ccc(-c2ccccc2)cc1,57.4,64.9,82.3
6.96,–,–,5.62,6.11,–,18,–,–,–,–,7,–,–,O=C(NO)c1ccc(Cl)c(NC(=O)c2ccc(-c3ccccc3)cc2Cl)c1,60.6,43.5,77
